CHRM1 antagonist = human M1 muscarinic receptor antagonists, primary screen, CHO-K1 cells, Fluo-8 calcium fluorescence, 1536-well; Muscarinic acetylcholine receptor M1 (Homo sapiens), P11229; CHO-K1 hM1, ACh EC80 antagonist; inhibition, % at 3 µM; 360,000 tested, 1.3% active;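 active = percent inhibition above its own plate's cutoff, namely the mean of that plate's compound wells plus 3 SD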;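 also: peak over basal fluorescence ratio during 140 s after agonist addition; 0% = ACh EC80 plus DMSO and 100% = DMSO alone without agonist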
Target sequence (P11229 whole entry, looked up): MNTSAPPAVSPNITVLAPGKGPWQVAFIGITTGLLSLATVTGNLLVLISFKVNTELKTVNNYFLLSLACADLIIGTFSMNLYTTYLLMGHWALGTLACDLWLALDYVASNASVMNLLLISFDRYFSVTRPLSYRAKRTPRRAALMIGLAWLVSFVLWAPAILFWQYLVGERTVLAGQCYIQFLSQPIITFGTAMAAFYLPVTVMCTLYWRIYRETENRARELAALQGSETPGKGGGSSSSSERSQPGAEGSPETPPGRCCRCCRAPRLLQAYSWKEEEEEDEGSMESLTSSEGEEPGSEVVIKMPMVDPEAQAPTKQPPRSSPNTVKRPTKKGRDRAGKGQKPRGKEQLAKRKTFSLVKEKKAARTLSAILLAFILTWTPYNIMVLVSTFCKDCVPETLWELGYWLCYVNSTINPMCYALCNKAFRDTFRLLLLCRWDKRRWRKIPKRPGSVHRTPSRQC
CHRM1 PAM = human M1 muscarinic receptor positive allosteric modulators, primary screen, CHO-K1 cells, Fluo-8 calcium fluorescence, 1536-well; Muscarinic acetylcholine receptor M1 (Homo sapiens), P11229; CHO-K1 hM1, ACh EC20; 0% = ACh EC20, 100% = maximal ACh; activation, % at 3 µM; 360,000 tested, 0.088% active; in the data active = activation above about 19%, passing the limit was not always enough
M1 ag = human M1 muscarinic receptor agonists, primary screen, Fluo-8 calcium fluorescence, CHO-K1 cells, HTS | Muscarinic acetylcholine receptor M1 (Homo sapiens), P11229 | CHO-K1 hM1, agonist mode; 0% DMSO, 100% acetylcholine EC100 | activation, % at 3 µM | 360,000 tested, 0.33% active;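 active = activation above the run's mean compound activation plus 3 SD, cut at about 16% in these data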;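 also: peak over basal fluorescence ratio within a 140 s kinetic read after compound addition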
M5 ag = human M5 muscarinic receptor agonists, primary screen, CHO-K1 cells, Fluo-8 calcium fluorescence | CHO-K1 hM5 cells; 0% DMSO wells, 100% maximal acetylcholine response | Muscarinic acetylcholine receptor M5 (Homo sapiens), P08912 | activation, % at 3 µM | 360,000 tested, 0.19% active;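 active = activation above the run's mean over test compounds plus 3 SD, cut at about 23% in these data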;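 also: signal is peak over basal fluorescence ratio across the kinetic read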
M5 PAM = human M5 muscarinic receptor positive allosteric modulators, primary screen, CHO-K1 cells, Fluo-8 calcium fluorescence; CHO-K1 hM5, ACh EC20 PAM; 0% = ACh EC20, 100% = ACh EC100; AID 624038, 2012; activation, % at 3 µM; 360,000 tested, 0.3% active;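 active = activation above the run cutoff, the mean activation of all test compounds plus 3 SD, cut at about 18% in these data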
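system = human M5 receptor in CHO-K1 cells | compound = one concentration, 3 µM final (nominal) | schedule = Post-acetylcholine fluorescence recording 140 s | signal = Fluo-8 calcium dye fluorescence, kinetic read | benchmarks = low control EC20 acetylcholine (0%), high control EC100 acetylcholine (100%) | repeats = singlicate, one well per test compound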
M5 antag = human M5 muscarinic receptor antagonists, primary screen, CHO cells, Fluo-8 calcium fluorescence; CHO-hM5 cells, ACh EC80; inhibition, % at 3 µM; 360,000 tested, 0.59% active; AID 624040, 2012;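 active = inhibition above a per-plate cutoff, the mean of that plate's test compounds plus 3 SD, cut at about 27% in these data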;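 also: 0% = acetylcholine EC80 with DMSO and 100% = DMSO without agonist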
* hit, by the source's call; . = no result shown. Compounds with a hit are over-represented: about 2% of the library has one in this group of screens.

SMILES	CHRM1 antagonist	CHRM1 PAM	M1 ag	M5 ag	M5 PAM	M5 antag
OC(c1ccc(Cl)c(F)c1)c1ncc(-c2cccc3ccccc23)[nH]1 (centres undefined)	-3	1	0	-1	-4	1
CC1=C/C(=N\OS(=O)(=O)c2ccccc2)C(C(C)C)=CC1=O	2	4	-7	27*	-9	79*
CCc1nc2ccc(C(=O)NCCCN3CCN(c4ccc(F)cc4)CC3)cc2nc1CC	14	-8	-8	-7	-6	-2
COc1ccccc1OCCNC(=O)c1ccc(C(C)(C)C)cc1	6	-2	0	-3	20*	-8
CC(=O)Nc1ccc(/C=N/N2C(=O)NC(C)(c3ccc(OC(F)F)cc3)C2=O)cc1 (centres undefined)	12	-1	27*	10	10	5
Cc1csc2c(=O)sc(NC(=O)c3ccc(F)cc3Cl)nc12	-9	14	-1	0	5	3
CC(C)NC(=O)C1Cc2c(-c3ccc(Cl)cc3)ccnc2O1 (centres undefined)	-15	13	-1	1	-1	6
CCCN1C(=O)CC(Sc2ncccc2C(=O)O)C1=O (centres undefined)	-4	4	-3	-2	-2	7
O=C1CSC(c2ccccn2)N1c1ccc(F)cc1F (centres undefined)	-3	7	-4	0	4	-3
CSc1ccc2c(c1)C(N1CCN(C)CC1)Cc1ccccc1S2 (centres undefined)	79*	-22	-1	4	-18	70*
O=C(CN1C(=O)S/C(=C\C=C\c2ccccc2)C1=O)Nc1ccccc1C(=O)O	-17	10	-4	1	-1	9
Cc1ccc(F)cc1CNC(=O)c1cc(COc2ccc3ncccc3c2)on1	39*	-26	1	6	-16	56*
CCN1CCN(C(=O)c2cc(COc3ccc4ncccc4c3)on2)CC1	10	-2	3	8	-13	5
CCOC(=O)N1CCN(C(=O)c2ccc3c(c2)NC(=O)C(N2CCOCC2)S3)CC1 (centres undefined)	18	-8	-6	-2	19*	2
O=C(c1ccccc1)c1ccc2nc(-c3ccc(NC(=O)c4ccccc4Br)cc3)[nH]c2c1	11	-3	-4	1	-11	12
CCn1cc(C(=O)NC2CCCc3c2cnn3-c2cccc(C)c2C)cn1 (centres undefined)	31*	-8	3	4	-20	27
CCn1c(C)c(C(C)=O)c(N2CCN(C(c3ccccc3)c3ccccc3)CC2)nc1=S	54*	-30	-7	-7	-20	25
CCc1nc2ccc(C(=O)N3CCCC(C(N)=O)C3)cn2c1N(C)Cc1ccc(OC)cc1 (centres undefined)	39*	-24	-10	-4	4	-11
CCCc1nnc(NC(=O)Cn2c(=O)oc3ccccc32)s1	-2	6	2	5	6	6
CCC/C=C/c1ccc(CN2C(C)C(=O)N(Cc3cn(CCC4OCCCO4)nn3)CCS2(=O)=O)cc1 (centres undefined)	-16	13	0	-2	-1	-2
CC(=O)Nc1ccc(S(=O)(=O)N2CCC(NC(=O)C(Cc3cccn3C)NC(C)=O)CC2)cc1 (centres undefined)	-2	6	-3	0	28*	3
CCN1CCC2(CC1)N=C(c1ccc(F)cc1)C(=S)N2	39*	-22	-8	-18	-23	16
CC(=O)Nc1ccc2ccccc2c1	0	6	-2	2	0	-4
O=C(Nc1ccccc1)Nc1ccc2ccccc2c1	21	-13	2	3	-33	33*
O=C(NCCN1CCC(n2c(=O)[nH]c3ccccc32)CC1)C(c1ccccc1)c1ccccc1	.	.	.	-4	-24	37*
SMILES	CHRM1 antagonist	CHRM1 PAM	M1 ag	M5 ag	M5 PAM	M5 antag
O=C(NCc1ccco1)C(=O)NCC1OCCN1S(=O)(=O)c1cc(F)ccc1F (centres undefined)	-2	1	16*	0	4	8
c1ccc(-c2cc(CSc3nc4ccccc4[nH]3)on2)cc1	21*	-19	4	4	-25	15
Cc1ccc(C(C)C)c(OCCN(C)C)c1	57*	-19	-3	-13	-53	24
CCOC(=O)Cc1csc(NC(=O)c2sc3nc4ccc(C)cc4cc3c2N)n1	-6	34*	0	5	2	5
O=C(Cn1cc(COc2ccc3ccccc3c2)nn1)NS(=O)(=O)c1cccc(OC(F)F)c1	-2	-1	-5	-1	0	2
COC(=O)[C@H](Cc1ccccc1)NC(=O)NCCc1ccc(F)cc1	-5	2	-3	-6	-25	30*
COC(=O)c1cc2c(ccn2-c2ccc(F)cc2)n1CC(C)C	-8	9	3	11	19*	-6
O=C(Nc1ccccc1)Nc1cccc(C(F)(F)F)c1	18	-23	5	4	-17	40*
O=C(Nc1cccc(S(=O)(=O)Nc2ccc(Cl)cc2)c1)c1ccc(Cl)nc1	29*	-15	1	5	-20	35*
CCOC(=O)Nc1ccc2c(c1)N(C(=O)CCN(C)C)c1ccccc1S2	51*	-22	-5	-7	-18	15
O=C(Nc1ccncc1)Nc1cccc(Cl)c1	18	-10	5	9	-13	31*
O=C(NNc1ccc([N+](=O)[O-])cc1)c1ccccc1Cl	8	-1	-1	1	-6	9
COc1ccc(CCNC(=O)C(=O)NCC2CCCN2S(=O)(=O)c2ccccc2)cc1 (centres undefined)	29*	-9	0	1	-21	2
O=C(C[C@H]1CC[C@@H]2[C@H](COC[C@H](O)CN2C(=O)c2cnccn2)O1)NCc1ccc(Cl)cc1	.	.	.	0	0	4
O=C(c1ccc(Cl)cc1)[C@@H]1[C@@H]2C(=O)N(c3ccc(Cl)cc3)C(=O)[C@@H]2C2c3ccccc3C=NN21 (some centres undefined)	-4	4	-6	-2	-8	14
CC(C)(CNC(=O)Cc1ccc(NS(=O)(=O)c2cccc(C(F)(F)F)c2)cc1)N1CCOCC1	34*	-13	-6	-4	-1	2
Cc1ccccc1/C=C/C(=O)NCC(=O)N1CCC(N(C)C2CCCCC2C)CC1 (centres undefined)	27*	-24	-10	-2	3	-3
